Assay outcomes: PubChem, several laboratories
Most compounds without a hit are left out; they make up all but 29% or so of the library.
CYP2C9 act – increases human cytochrome P450 2C9 activity; recombinant CYP2C9, luciferin-H conversion, luminescence; active compounds read high; factor 1 = untreated enzyme, 0 = blocked; activation factor at 5 µM; 1.4% of 96,000 active;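 active means activation factor of 2 or more for CYP2C9 at a 5 µM dose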;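 further: 0 = sulfaphenazole-blocked wells and 1 = vehicle-only wells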
Target sequence (P11712 whole entry, looked up): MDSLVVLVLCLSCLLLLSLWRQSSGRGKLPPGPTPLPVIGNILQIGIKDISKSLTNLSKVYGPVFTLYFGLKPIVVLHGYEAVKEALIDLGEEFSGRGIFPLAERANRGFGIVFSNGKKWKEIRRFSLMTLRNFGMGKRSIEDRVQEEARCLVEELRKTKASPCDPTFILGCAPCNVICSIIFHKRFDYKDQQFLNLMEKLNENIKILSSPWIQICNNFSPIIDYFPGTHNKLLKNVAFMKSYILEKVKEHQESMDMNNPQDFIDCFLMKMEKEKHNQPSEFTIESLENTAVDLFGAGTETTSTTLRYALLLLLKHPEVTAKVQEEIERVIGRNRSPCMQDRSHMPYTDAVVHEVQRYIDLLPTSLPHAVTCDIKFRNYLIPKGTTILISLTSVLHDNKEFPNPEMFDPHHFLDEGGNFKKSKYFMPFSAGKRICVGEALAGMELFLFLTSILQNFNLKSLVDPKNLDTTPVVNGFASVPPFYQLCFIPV
Ecoli WT expand – E. coli BW25113 growth inhibition, expanded screen. growth inhibition, % at 100 µM. OD600 absorbance. 0.15% of 98,000 active;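 active means growth inhibition above about 50% at one test dose, limit read from the data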;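 further: growth measured after 20 h incubation at 37 °C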
CYP2C19 activ – increases human CYP2C19 enzyme activity; 96,000 tested, under 10 active; recombinant CYP2C19, luciferin-H EGE luminescence; active compounds read high; 0 = fully inhibited enzyme, 1 = untreated enzyme; P33261; activation factor at 5 µM;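 active means activation factor of at least 2 at 5 µM in the primary screen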;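 further: 0 = wells with 2.5 mM tranylcypromine and 1 = vehicle-only wells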
tolC growth inh – blocks growth of E. coli BW25113 tolC mutant; growth inhibition, % at 10 µM (by protocol); 2.2% of 65,000 active; AID 573; OD615;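 active means growth inhibition at or above a cutoff equal to the mean over every tested compound plus 3 SD, cut at about 60% in these data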;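 further: growth measured after 20 h incubation at 37 °C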
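System: E. coli ΔtolC::kan strain BW25113; Buffer or medium: LB broth supplemented with 50 µg/mL kanamycin; Compound: 10 µM final, single dose; Incubation: bacterial growth with compound for 20 h at 37 °C; Signal: A615 absorbance measurement; Evaluation: growth inhibition in percent.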
CYP2C9 inh – blocks human cytochrome P450 2C9; P11712; CYP2C9 Supersomes, luciferin-H conversion, luminescence; inhibition, % at 5 µM; 20% of 96,000 active; AID 777;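 active means blocking of liver enzyme CYP2C9 beyond about 50% at 5 µM, limit read from the data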
CYP2C19 inh – human CYP2C19 inhibition. CYP2C19 Supersomes, luciferin-H EGE luminescence, 30 min. 21% of 96,000 active. P33261. inhibition, % at 5 µM;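 active means CYP2C19 inhibition above a set limit at 5 µM in the primary screen, cut at about 50% in these data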;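 further: plate controls were negative control wells for no effect and 2.5 mM tranylcypromine positive control for full effect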
* hit, by the source's call; . = no result shown.

SMILES	CYP2C9 act	Ecoli WT expand	CYP2C19 activ	tolC growth inh	CYP2C9 inh	CYP2C19 inh
O=C1C2(c3ccccc3)CN3CN(C2)CC1(c1ccccc1)C3	1.2	6	0.5	.	-21	55*
CC1CCC/C=C/C2CC(O)CC2C(O)/C=C/C(=O)O1 (stereo unspecified)	1.1	-2	0.9	.	-11	11
CC(Cc1ccccc1Sc1ccc(O)cc1)N(C)C (stereo unspecified)	1.1	11	0.8	.	-14	24
Clc1cccc(CN2CCCCC2c2cccnc2)c1 (stereo unspecified)	0.5	.	0.1	-1	54*	95*
Fc1ccc(CCNCc2ccccc2Cl)cc1	0.9	14	0	.	10	96*
O=C1NCN(c2ccccc2)C12CCNCC2	1.1	-2	0.1	.	-6	89*
c1ccc(CCn2nnnc2CN2CCC(n3nnc4ccccc43)CC2)cc1	0.3	1	0.3	13	68*	69*
O=C(Nc1ccc(Br)cc1)c1nn(C23CC4CC(CC(C4)C2)C3)cc1Br	0.7	-14	0.8	.	34	20
COc1ccc(Nc2ncc(C(=O)N3CCC4(CC3)OCCO4)c3ccccc23)cc1	0.9	3	0.8	6	14	23
CCCC1COC(Cn2cncn2)(c2ccc(Cl)cc2Cl)O1 (stereo unspecified)	0.2	7	0.1	.	77*	93*
CCN1CCN(C(=O)COc2cc(=O)n(CC)c3ccccc23)CC1	1.4	3	1	0	-43	4
Cc1nc2cc(-c3ccccc3)nn2c(C)c1CCC(=O)N1CCC2(CC1)OCCO2	1	2	0.9	6	2	10
COc1ccccc1N1CCN(Cc2cc(C)c(C)cc2O)CC1	2.1*	8	0.2	.	-110	79*
COc1ccccc1CC1/C(=N/O)C2CCN1CC2 (stereo unspecified)	0.9	1	0.8	-15	9	18
CCCCn1c(O)c(C(CC)=NCc2ccc3c(c2)OCO3)c(=O)[nH]c1=O	0.2	5	0.3	14	82*	74*
CCCC12CN3CC(CCC)(CN(C1)C3c1ccccn1)C2=O (stereo unspecified)	1.2	8	1.1	.	-16	-15
O=c1[nH]c(=O)n(Cc2ccco2)c(O)c1C=NCCCn1ccnc1	0.7	5	0.9	8	34	6
CCCCN1C(=O)NC(=O)C2(Cc3c(nc4c(C)cccn4c3=O)N3CCc4ccccc4C32)C1=O (stereo unspecified)	0.1	-7	0.2	98*	89*	77*
CCCCn1c(O)c(C(C)=NCCN2CCCCC2)c(=O)[nH]c1=O	1	7	1	-14	4	3
Cc1nc2cc(C(F)(F)F)ccc2n1C1CCN(Cc2nnnn2Cc2ccc3c(c2)OCO3)CC1	0.1	2	0.4	14	92*	57*
COc1ccccc1N1CCN(Cc2c(F)cccc2Cl)CC1	0.3	8	0	2	68*	97*
CCCCCCn1c(O)c(C=NC2CCCCC2N)c(=O)[nH]c1=O (stereo unspecified)	0.5	-5	0.9	-14	52*	7
O=C(NCc1cccnc1)NC1CCCCC1	0.9	11	0.7	-11	11	26
c1cncc(C2CCCCN2Cc2ccc3c(c2)OCO3)c1 (stereo unspecified)	0.8	-10	0	-16	20	97*
CCCCn1c(O)c(C(C)=Nc2ccc(OCC)cc2)c(=O)[nH]c1=O	0.6	0	0.8	25	43	25
SMILES	CYP2C9 act	Ecoli WT expand	CYP2C19 activ	tolC growth inh	CYP2C9 inh	CYP2C19 inh
O=C(C1CC(c2ccc(F)cc2)=NO1)N1CCC2(CC1)OCCO2 (stereo unspecified)	1.1	-5	0.1	.	-8	94*
CCCCn1c(O)c(C(C)=NCC2CCCO2)c(=O)[nH]c1=O (stereo unspecified)	0.8	3	0.8	.	23	20
Cc1nn(Cc2ccccc2Cl)c(Cl)c1C(=O)OCC(=O)NCc1ccco1	1	-8	1	-5	-5	-4
C=CCn1c(O)c(C(CC)=NCCC2=CCCCC2)c(=O)[nH]c1=O	0.7	4	0.8	.	28	23
CC1CN=C(NCc2ccccc2)S1 (stereo unspecified)	1.1	6	1	.	-6	5
CCN1CCN(Cc2cc(Br)ccc2O)CC1	1.3	8	0.8	.	-33	22
